Reference: ChEMBL document CHEMBL1687858, “Natural and semisynthetic mammea-type isoprenylated dihydroxycoumarins uncouple cellular respiration” (J Nat Prod, 2011)
The source made the active and inactive calls. The rule behind the calls is not given here.

Tests used:
[1] = target: T1, Hypoxia inducible factors; HIF-1-alpha, HIF-2-alpha (Homo sapiens, UniProt Q16665+Q99814); assay: Inhibition of 1,10-phenanthrolin-induced HIF1 activation in human T47D cells expressing pGL3 construct after 16 hrs by cell-based luciferase reporter assay
Outline: (§1)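 T47D cells carrying an HIF-1 luciferase reporter, induced for 16 h either by hypoxia (1% O2) or by 10 μM 1,10-phenanthroline, with compounds over 0.31 to 20 μM. IC50 and 95% CI taken from one representative of two independent experiments, each run in triplicate.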

T47D [2] = assay: Antiproliferative activity against human T47D cells after 48 hrs; format: functional, cell-based
Outline: (§2)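 Tumor cells (T47D or PC-3, from ATCC) exposed 48 h to compounds at 0.31 to 20 μM, from DMSO stocks with final DMSO under 0.5%. EC50 and 95% CI derived from one experiment run in triplicate. Maximum inhibition set at 50% for T47D and 40% for PC-3.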

[3] = target: T1, Hypoxia inducible factors; HIF-1-alpha, HIF-2-alpha; assay: Inhibition of hypoxia-induced HIF1 activation in human T47D cells expressing pGL3 construct after 16 hrs by cell-based luciferase reporter assay; outline: as §1
PC-3 [4] = assay: Antiproliferative activity against human PC3 cells after 48 hrs; format: functional, cell-based; settings: PC-3, 48 h; outline: as §2
T47D [5] = assay: Cytostatic effect against human T47D cells assessed as cell growth inhibition at 20 uM after 48 hrs; format: functional; design: scale not given: the % may be the effect or the level left
T47D [6] = assay: Effect on cellular respiration in human T47D cells assessed as oxygen consumption at 0.3 uM by cell-based reporter assay; format: functional
Outline: (§3)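 Oxygen consumption of T47D cells measured with compound at 0.3, 1, 3 and 10 μM. Reported as Relative Respiration Rate = 100 × (OCR compound / OCR untreated control) − 100. FCCP included as reference uncoupler. Mean + SD from three independent experiments.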

T47D [7] = assay: Effect on cellular respiration in human T47D cells assessed as decrease in oxygen consumption at 10 uM by cell-based reporter assay; format: functional; outline: as §3
T47D [8] = assay: Effect on cellular respiration in human T47D cells assessed as decrease in oxygen consumption at 0.3 to 10 uM by cell-based reporter assay in presence of F0F1ATPase 1 uM inhibitor oligomycin; format: functional
PC-3 [9] = assay: Antiproliferative activity against human PC3 cells assessed as cell viability at 20 uM; format: functional; settings: read-out: Activity
T47D [10] = assay: Effect on cellular respiration in human T47D cells assessed as increase in state 4 respiration at 0.3 to 3 uM by cell-based reporter assay; format: functional
Outline: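 Respiring T47D cells given oligomycin (1 μM) to set state 4 respiration, then compound or FCCP added at 0.3, 1 and 3 μM. Reported as Respiration Index = OCR (oligomycin + compound) / OCR (oligomycin).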

T47D [11] = assay: Inhibition of hypoxia-induced VEGF protein secretion in human T47D cells at 3 uM after 16 hrs by ELISA; format: functional
Outline: (§4)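 T47D cells held under hypoxia (1% O2, 16 h) with compound at 3 or 10 μM. VEGF in conditioned medium measured by ELISA and normalized to cellular protein. Normoxic and hypoxic medium controls included. Mean + SD from one experiment run in triplicate.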

T47D [12] = assay: Inhibition of hypoxia-induced VEGF protein secretion in human T47D cells after 16 hrs by ELISA; format: functional, cell-based; outline: as §4
T47D [13] = assay: Inhibition of hypoxia-induced VEGF protein secretion in human T47D cells upto 10 uM after 16 hrs by ELISA; format: functional; outline: as §4

| Structure (SMILES) | IC50 [1] | IC50 (T47D [2]) | IC50 [3] | IC50 (PC-3 [4]) | Activity (T47D [5]) | Activity (T47D [6]) | Activity (T47D [7]) | Activity (T47D [8]) | viability at 20 µM (PC-3 [9]) | Activity (T47D [10]) | inhibition (T47D [11]) | inhibition (T47D [12]) | Activity (T47D [13]) |
| --- | --- | --- | --- | --- | --- | --- | --- | --- | --- | --- | --- | --- | --- |
| CCCC[C@H](OC(C)=O)c1cc(=O)oc2c(C(=O)[C@@H](C)CC)c(OC(C)=O)c(CC=C(C)C)c(O)c12 | 5.47 µM | 4.72 µM | 5.11 µM | 6.41 µM |  |  |  |  |  |  |  |  |  |
| CCCc1cc(=O)oc2c(CC=C(C)C)c(O)c(C(=O)[C@H](C)CC)c(O)c12 | 8.21 µM | 5.52 µM | 9.96 µM | 10.5 µM |  | inactive | Active | Active |  | Active |  |  | 1 µM |
| CCCc1cc(=O)oc2c(C(=O)[C@@H](C)CC)c(O)c(CC=C(C)C)c(O)c12 | 3.25 µM | 3.22 µM | 5.04 µM | 6.05 µM |  |  |  |  |  |  |  |  |  |
| CC(C)=CCc1c(O)c(C(=O)CC(C)C)c(O)c2c(-c3ccccc3)cc(=O)oc12 [MAMMEISIN] | 3.71 µM | 4.28 µM | 4.44 µM | 5.31 µM |  |  |  |  |  |  |  |  |  |
| CCCC[C@H](OC)c1cc(=O)oc2c(C(=O)[C@@H](C)CC)c(OC)c(CC=C(C)C)c(OC)c12 | 18.4 µM | 6.95 µM | 13.2 µM | > 20 µM |  |  |  |  |  |  |  |  |  |
| CCCC[C@H](O)c1cc(=O)oc2c(C(=O)[C@@H](C)CC)c(OC)c(CC=C(C)C)c(OC)c12 | 6.5 µM | 4.54 µM | 6.31 µM | 6.41 µM | 91% | inactive | Active | Active | 93% | Non-toxic | Active | Dose-dependent effect |  |
| CCCC[C@H](OC)c1cc(=O)oc2c(CC(=O)[C@@H](C)CC)c(OC)c(CC=C(C)C)c(OC)c12 | 15.7 µM | 4.67 µM | 5.91 µM | > 20 µM |  |  |  |  |  |  |  |  |  |
| CC[C@H](C)C(=O)c1c(O)c(CC=C(C)C)c(O)c2c(-c3ccccc3)cc(=O)oc12 | 5.96 µM | 4.01 µM | 6.76 µM | 5.26 µM |  |  |  |  |  |  |  |  |  |
| CCCCCc1cc(=O)oc2c(CC=C(C)C)c(O)c(C(=O)[C@H](C)CC)c(O)c12 [MAMMEA C/AB] | 5.31 µM | 3.57 µM | 5.7 µM | 4.18 µM |  |  |  |  |  |  |  |  |  |
| CCCC[C@H](O)c1cc(=O)oc2c(CC(=O)[C@@H](C)CC)c(OC)c(CC=C(C)C)c(OC)c12 | 11.3 µM | 6.18 µM | 7.42 µM | 10.6 µM |  |  |  |  |  |  |  |  |  |
| CCCc1cc(=O)oc2c(CC=C(C)C)c(O)c(C(=O)CC(C)C)c(O)c12 | 9.56 µM | 3.62 µM | 9.4 µM | 7.03 µM |  |  |  |  |  |  |  |  |  |

Further compounds by falling IC50 (T47D [2]), results first:

| IC50 [1] | IC50 (T47D [2]) | IC50 [3] | IC50 (PC-3 [4]) | Structure (SMILES) | Activity (T47D [5]) | Activity (T47D [6]) | Activity (T47D [7]) | Activity (T47D [8]) | viability at 20 µM (PC-3 [9]) | Activity (T47D [10]) | inhibition (T47D [11]) | inhibition (T47D [12]) | Activity (T47D [13]) |
| --- | --- | --- | --- | --- | --- | --- | --- | --- | --- | --- | --- | --- | --- |
| 4.12 µM | 3.13 µM | 4.19 µM | 3.36 µM | CCCCCc1cc(=O)oc2c(CC=C(C)C)c(O)c(C(=O)CC(C)C)c(O)c12 |  |  |  |  |  |  |  |  |  |
| 4.82 µM | 2.88 µM | 4.63 µM | 3.82 µM | CC[C@H](C)C(=O)c1c(O)c(CC=C(C)C)c2oc(=O)cc(-c3ccccc3)c2c1O |  |  |  |  |  |  |  |  |  |
| 3.73 µM | 1.57 µM | 3.23 µM | 2.18 µM | CC(C)=CCc1c(O)c(C(=O)CC(C)C)c2oc(=O)cc(-c3ccccc3)c2c1O [ISOMAMMEISIN] |  | inactive | Active | Active |  | Active |  | Dose-dependent effect |  |
| 3.4 µM | 1.56 µM | 3.73 µM | 2.19 µM | CCCCCc1cc(=O)oc2c(C(=O)[C@@H](C)CC)c(O)c(CC=C(C)C)c(O)c12 |  |  |  |  |  |  |  |  |  |
| 2.3 µM | 1.36 µM | 2.23 µM | 2.09 µM | CCCC[C@H](O)c1cc(=O)oc2c(C(=O)[C@@H](C)CC)c(O)c(CC=C(C)C)c(O)c12 |  | inactive | Active | Active |  | Active | inactive | Dose-dependent effect |  |
| 2.71 µM | 1.36 µM | 2.76 µM | 1.88 µM | CCCCCc1cc(=O)oc2c(C(=O)CC(C)C)c(O)c(CC=C(C)C)c(O)c12 |  | inactive | Active | Active |  | Active |  | Dose-dependent effect |  |
| 1.28 µM | 1.32 µM | 2.2 µM | 2.27 µM | CCCc1cc(=O)oc2c(C(=O)CC(C)C)c(O)c(CC=C(C)C)c(O)c12 |  | inactive | Active | Active |  | Active | inactive | Dose-dependent effect |  |
| 1.68 µM | 0.97 µM | 2.06 µM | 1.16 µM | CCCC[C@H](OC(C)=O)c1cc(=O)oc2c(C(=O)[C@@H](C)CC)c(O)c(CC=C(C)C)c(OC(C)=O)c12 |  |  |  |  |  |  |  |  |  |
| 1.81 µM | 0.91 µM | 1.72 µM | 1.14 µM | CCCC[C@H](O)c1cc(=O)oc2c(C(=O)CC(C)C)c(O)c(CC=C(C)C)c(O)c12 |  |  |  |  |  |  |  |  |  |
| 1.06 µM | 0.73 µM | 0.83 µM | 1.17 µM | CCCC[C@H](OC(C)=O)c1cc(=O)oc2c(C(=O)[C@@H](C)CC)c(OC(C)=O)c(CC=C(C)C)c(OC(C)=O)c12 | 82% | inactive | Active | Active | 65% | Non-toxic |  |  |  |
